Laboratory results: ChEMBL document CHEMBL1250451, “Mechanistic insights into a Ca2+-dependent family of alpha-mannosidases in a human gut symbiont” (Nat Chem Biol, 2010)

How the values were obtained:
Format in all cases: protein assay
[1] = substrate: O=[N+]([O-])c1ccc(O[C@H]2O[C@H](CO)[C@@H](O)[C@H](O)[C@@H]2O)cc1; test: (§1) Activity of Bacteroides thetaiotaomicron GH92 alpha-mannosidase GH92 alpha-mannosidase 4093 assessed as mannose release after 16 hrs by HPLC
Procedure, shortened: (§2)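 Yeast mannan or ovalbumin (mostly high-mannose N-glycans) at 1 mg ml−1 was incubated with recombinant IMAC-purified enzyme from E. coli. The methods give enzyme at 2 μM and the table footnote gives 1 μM. Buffer was 100 mM sodium HEPES pH 7.0 with 1 mg ml−1 BSA and 2 mM CaCl2. Aliquots were taken at 1 and 16 h and boiled 10 min. Mannose was measured by HPLC and scored by signal: >500 nC +++, 200–500 ++, <200 +.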

[2] = substrate: OC[C@H]1O[C@H](O[C@H]2[C@H](O)[C@H](O)[C@@H](O)O[C@@H]2CO)[C@@H](O)[C@@H](O)[C@@H]1O; test: as §1; procedure, shortened: as §2
[3] = substrate: O=[N+]([O-])c1ccc(O[C@H]2O[C@H](CO)[C@@H](O)[C@H](O)[C@@H]2O)cc1; test: (§3) Ratio of Kcat to Km for Bacteroides thetaiotaomicron GH92 alpha-mannosidase GH92 alpha-mannosidase 4093 assessed as mannose release after 16 hrs by HPLC
[4] = substrate: OC[C@H]1O[C@H](O[C@H]2[C@H](O)[C@H](O)[C@@H](O)O[C@@H]2CO)[C@@H](O)[C@@H](O)[C@@H]1O; test: as §3
[5] = substrate: O=[N+]([O-])c1ccc(O[C@H]2O[C@H](CO)[C@@H](O)[C@H](O)[C@@H]2O)cc1; test: (§4) Ratio of Kcat to Km for Bacteroides thetaiotaomicron GH92 alpha-mannosidase GH92 alpha-mannosidase 3994 assessed as mannose release after 16 hrs by HPLC
[6] = substrate: OC[C@H]1O[C@H](O[C@H]2[C@H](O)[C@H](O)[C@@H](O)O[C@@H]2CO)[C@@H](O)[C@@H](O)[C@@H]1O; test: as §4
[7] = substrate: O=[N+]([O-])c1ccc(O[C@H]2O[C@H](CO)[C@@H](O)[C@H](O)[C@@H]2O)cc1; test: Activity of Bacteroides thetaiotaomicron GH92 alpha-mannosidase GH92 alpha-mannosidase 3994 assessed as mannose release after 16 hrs by HPLC
[8] = substrate: O=[N+]([O-])c1ccc(O[C@H]2O[C@H](CO)[C@@H](O)[C@H](O)[C@@H]2O)cc1; test: Ratio of Kcat to Km for Bacteroides thetaiotaomicron GH92 alpha-mannosidase GH92 alpha-mannosidase 4073 assessed as mannose release after 16 hrs by HPLC
[9] = substrate: O=[N+]([O-])c1ccc(O[C@H]2O[C@H](CO)[C@@H](O)[C@H](O)[C@@H]2O)cc1; test: (§5) Activity of Bacteroides thetaiotaomicron GH92 alpha-mannosidase GH92 alpha-mannosidase 4073 assessed as mannose release after 16 hrs by HPLC; procedure, shortened: as §2
[10] = substrate: OC[C@H]1O[C@H](O[C@H]2[C@H](O)[C@H](O)[C@@H](O)O[C@@H]2CO)[C@@H](O)[C@@H](O)[C@@H]1O; test: as §5; procedure, shortened: as §2

B1: Alpha-1,2-mannosidase family protein (BT_4093) (Bacteroides thetaiotaomicron), Q8A0C8 (protein)
chain: MKHKFLFILLFSLVLEGMVTTQAVAGDYVHQVNTLIGTKGTGLTSGYLYPGATYPYGMVQFTPSYFSKRSGFVINQLSGGGCEHMGNFPTFPVKGKLKMSPDNILNYRINVSEEKGHAGYYEAMVQEDIKAKLTVTERTGMASYEYPADQQYGTIIIGGGISATPIEQAAIVITAPNKCEGYAEGGNFCGLRTPYKVYFVAEFDTDAFETGTWKREELMPNTTFAEGEYSGVYFTFDVNKKKNIQYKIGVSYVSVENARENLKAENAEWDFQKIQNQAEAKWNHYLGMIEVEGTNPDRTTQFYTHLYRSFIHPNVCSDVNGEYMGADFRVHKSRSKHYTSFSNWDTYRTQIQLLSMLDPEVASDIVISHQLFAEQSGGSFPRWVMANIETGVMQGDPTPILIANAYAFGARNYDPKPIFKIMRKGAEEPGSKSQDVETRPGLKQYLDKGYYNASIQLEYTSADFAIGQFALHAVGDEFASWRYFHFARSWKNLYNSDTGWLQSRNPDGSWKSLGEDFRESTYKNYFWMVPYDIAGLVEIIGGKEKAEKRLDEFFTRLDAGYNDAWFASGNEPSFHIPWIYNWIGRPYKTQEIINRVLNEQYSSKIDGLPGNDDLGTMGAWYVFACIGLYPEIPGVGGFTVNTPIFSSVKVHLKKGDIVIKGGSEKDIYIKSMKLNGKSYESTWIDWDQLNSGATIEYRTSGKPDMKWGAKVVPPSFP
Km [1]: 1300 µM
kcat [1]: 0.0112 s⁻¹
Km [2]: 35000 µM
kcat [2]: 1.33 s⁻¹
kcat/Km [3]: 9.08 M⁻¹ s⁻¹
kcat/Km [4]: 38.3 M⁻¹ s⁻¹

B2: Alpha-1,2-mannosidase (BT_3994) (Bacteroides thetaiotaomicron), Q8A0M7 (protein)
chain: MKTPIYLLLIVCIFASCNTKQTQAEIDYTSYVNPFIGTDFTGNTYPGAQAPFGMVQLSPDNGLPGWDRISGYFYPDSTIAGFSHTHLSGTGAGDLYDISFMPVTLPYKEAEAPLGIYSKFSHDEESAYAGYYQVRLKDYHINVELTATERCGIQRYTFPKAEAAIFLNLKKAMNWDFTNDSHIEVVDSVTIQGYRYSDGWARDQRIYFRTRFSKPFDKVELDTTAIIKDKQHIGTAVIARFDFHTEEGEQILVNTAISGVSMEGAAKNLQAEVPENDFDKYLAETKANWNRQLGKIEVEGDNQDDKVNFYTALYHSMIAPTIYSDVDGAYYGPDKKVHQSDGWVNYSTFSLWDTYRAAHPLFTYTEPERVNDMVKSFIAFFEQNGRLPVWNFYGSETDMMIGYHAVPVIVDAYLKGIGNFDAEKALAACVATANLDNYRGIGLYKQLGYIPYNVTDHYNAENWSLSKTLEYAFDDYCIAEMANKMGKKEIADEFYKRSQNYKNVYNPATSFMQPRDDKGNFIKDFKADEYTPHICESNGWQYFWSVQHDIDGLIDLTGGKNRFAEKLDSMFTYHPAADEELPIFSTGMIGQYAHGNEPSHHVIYLFNAVGQQNLTQKYVAKVMNELYKNEPAGLCGNEDCGQMSAWYVFSAMGFYPVNPVSGKYEIGTPLFPEMKLHLANGKTFTVLAPKVSKENIYIQSIKVDGQPYNKTYLTHEQIMSGTTVEFEMGNTPLVEVEFEEQTQ
kcat/Km [5]: 433 M⁻¹ s⁻¹
kcat/Km [6]: 0.0833 M⁻¹ s⁻¹
Km [7]: 3700 µM
kcat [7]: 1.57 s⁻¹

B3: Alpha-1,2-mannosidase, putative (BT_4073) (Bacteroides thetaiotaomicron), Q8A0E8 (protein)
chain: MYKASANILIACSFLWLTACSSAGVVTEDLIPTDYVNPFIGASTSVGAAGVYHGLGKTFPGATTPYGMVQVSPNTITGGDNSSGYSDEHKTIEGFAFTQMSGVGWFGDLGNFLVMPTTGELQKIAGKEDGSIKGYRSSYDKATETAKAGYYSVELTDYKIKVESSATPHCGILQFTFPSNEQSRIQIDLARRVGGTSTSQYVKVLDDYTIQGWMKCTPDGGGWGNGEGNSDYTVYYYAQFSKPLSNYGFWSADIPDEWVRKRDEVVSIPYLTRISQAPVIKDKKELEGKHLGFFTEFPTKEGEQVEMKVGISFVDMEGAANNFKQEIASKNFAQVKQEASDLWNKELSRIRISGGTDDEKTVFYTSLYHTMIDPRIYTDVDGRYIGGDKKVHEQDGTFTKRTIFSGWDVFRSQFPLQAMINPRLVSDALNSLITMADQSRREYYERWELLNSYSGCMIGNPALSVLADAYMKGIRTYDVEKAYQYAVNTSAKFGNDSLGYTPEPLSISYTLEYAYADWCVAQLAKALGKEEDAKRFYEKGQAYRNMFDAEKGWFRPRNADGSWKAWPENALTEEWYGCIESNAYQQGWFVPHDVPGMVELMGGKEEVIANLTNLFDHTPSDMLWNDYYNHANEPVHFVPFLFNQLDVPWYTQKWTRYICKNAYANKVEGIVGNEDVGQMSAWYILAASGIHPSCPGNTRMEITSPVFDKVEFNLDSKYHQGKVFTIIAHNNNTNNLYIQKALLNGKEYNKCYLDFAEIAAGGTLELFMGDKPNTEWGVLSNI
kcat/Km [8]: 2.33 M⁻¹ s⁻¹
Km [9]: 1800 µM
kcat [9]: 0.0045 s⁻¹
Km [10]: 270 µM
